Sampled rows, rich in hits. Any-hit rate of the full collection: about 1.9%.
PGC1a acetyl inh = lowers PGC1a acetylation signal in U2OS cells; AlphaScreen anti-acetyl-lysine; with virally co-expressed GCN5 acetyltransferase; inhibition, % at 15.6 µM; hit rate 0.17% among 350,000;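 active = every replicate shows inhibition of at least 40%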;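 note: 0% = neutral control wells and 100% = positive control wells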
Cneo AK release = causes C. neoformans cell lysis; adenylate kinase release luminescence, 4 h; normalised: neutral wells 0, clomiphene wells 100; lysis activity, % at 15 µM; hit rate 0.2% among 360,000; AID 651654;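 active = mean lysis activity across replicates of at least 80%, whatever share of replicates individually reach that level; inactive = mean lysis activity below 80%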
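Assay system: log-phase C. neoformans yeast / Quantity: yeast cell density of 5 × 10^6 cells/mL / Medium: fresh YPD growth medium / Compound: single dose / Timing: static 4 h at 37 °C with compound, 1 h detection / Measured by: adenylate kinase release luminescence / Read-out: lysis from increased AK signal / Benchmarks: Clomiphene as positive lysis control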
FN deposition inh = fibronectin deposition inhibition; AH1F fibroblasts, Alexa488-fibronectin deposition fluorescence, overnight; inhibition, % at 12.6 µM; hit rate 0.086% among 350,000; AID 743247;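 active = mean inhibition across replicates of 30% or more, regardless of how many single replicates reach that level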;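 note: positive control wells lacked labelled fibronectin entirely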
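Material – AH1F fibroblast monolayer, labelled fibronectin deposition · Reagent – labelled fibronectin 24 nM · Timing – 1 h adhesion, overnight exposure · Measured by – fluorescence at 485 nm excitation, 525 nm emission · Read-out – inhibition of fibronectin deposition signal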
DENV2 CPE rescue = inhibitors of DENV2 cytopathic effect; DENV2-infected cells, cytopathic effect rescue, plate reader; CPE inhibition, % at 9.99 µM; hit rate 1.7% among 350,000; in the data active = CPE inhibition above about 20%, passing the limit was not always enough; tested in BHK-21 cells;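 note: 0% = median of neutral control wells and 100% = median of positive control wells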
F508del corr = CFTR F508del correction in bronchial cells; CFBE cells, YFP halide quenching; stimulated with forskolin plus potentiator P3; % fluorescence drop versus neutral controls; activity (quench increase), % at 7.58 µM; hit rate 0.36% among 350,000; AID 720511;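 active = mean added fluorescence quench of at least 8% versus neutral control, with both replicates also reaching 8%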;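 note: cells transiently co-express mutant CFTR-F508del with the halide-sensitive YFP; corrector assay measuring rescue of mutant channel to the surface after 24 h compound exposure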
Xi reactivation = reactivates the inactive X chromosome in mouse fibroblasts; hit rate 0.055% among 360,000; activation, % at 7.58 µM; XiGFP mouse fibroblasts, % GFP-positive cells imaging, 3 d; cells co-treated with 5-aza-dC sensitizer; scaled so ellipticine positive control = 100%;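 active = mean normalized replicate activation at least 10% and every replicate at or above 10%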;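 note: 0% = median of on-plate neutral control wells and 100% = ellipticine 6 µM median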
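material = 68-5-11 XiGFP fibroblast line | medium = DMEM plus 5-aza-dC sensitizer | schedule = 3 days compound exposure | benchmarks = positive control ellipticine, 6 µM final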
Starred values were filed as active, the others as inactive.

Screening CO[C@H]1CN(C)C(=O)c2ccc(NC(=O)Nc3ccccc3)cc2OC[C@H](C)N(C(=O)Nc2c(C)noc2C)C[C@@H]1C returned PGC1a acetyl inh 5, FN deposition inh -15, DENV2 CPE rescue -5, F508del corr -3 and Xi reactivation 0.
Screening CC(=O)Oc1cccc(C2=CC(=O)CC(C)(C)C2=O)c1 returned PGC1a acetyl inh 5, Cneo AK release 10, DENV2 CPE rescue 22*, F508del corr 2 and Xi reactivation 1.
`CC(OC(=O)Cc1coc2ccc3ccccc3c12)C(=O)Nc1ncc(Cl)cc1Cl` (stereo not drawn) gave FN deposition inh 2 and Xi reactivation 0.
Screening CCCC#Cc1cnc2c(c1)C(=O)N([C@H](C)CO)C[C@@H](C)[C@@H](CN(C)C(=O)NC1CCCC1)O2 returned PGC1a acetyl inh 8, Cneo AK release -8, FN deposition inh 6, DENV2 CPE rescue 45* and Xi reactivation -1.
`C[C@@H]1CN([C@@H](C)CO)C(=O)c2cc(NS(=O)(=O)c3cn(C)cn3)ccc2O[C@@H]1CN(C)C(=O)Nc1cccc2ccccc12` gave PGC1a acetyl inh 4, Cneo AK release 90*, FN deposition inh 8, DENV2 CPE rescue 6, F508del corr 0 and Xi reactivation 0.
For CC(C)C(=O)Nc1ccc2c(c1)C(=O)N(C)[C@H]1CC[C@H](CC(=O)N[C@H](C)c3ccccc3)O[C@@H]1CO2 the results were PGC1a acetyl inh 4, Cneo AK release -2, FN deposition inh -11, DENV2 CPE rescue -1, F508del corr 3 and Xi reactivation 0.
CC(C)(C=O)C1=CC(=O)c2ccccc2C1=O was read as FN deposition inh -10, DENV2 CPE rescue 5 and Xi reactivation 18*.
C[C@@H]1CCCCO[C@H](CN(C)S(=O)(=O)c2cccs2)[C@@H](C)CN([C@@H](C)CO)C(=O)c2cc(NC(=O)c3ccccc3)ccc2O1 was read as PGC1a acetyl inh -11, Cneo AK release -1, DENV2 CPE rescue 23*, F508del corr -1 and Xi reactivation 0.
For COc1ccccc1Cc1c(-c2ccc(C)cc2)nc2ccc(Br)cn12 the results were PGC1a acetyl inh 0, Cneo AK release -2, FN deposition inh -9, DENV2 CPE rescue 2, F508del corr 5 and Xi reactivation 0.
Screening COc1ccc(NC(=O)CSc2nnc(Cc3cccs3)n2C)cc1 returned FN deposition inh 4, DENV2 CPE rescue -6, F508del corr 10* and Xi reactivation 0.
CO[C@@H](CN(C)C(=O)c1ccc2c(c1)OCO2)[C@@H](C)CN([C@@H](C)CO)S(=O)(=O)c1ccc(F)cc1 was read as PGC1a acetyl inh -1, Cneo AK release 9, FN deposition inh -14, DENV2 CPE rescue 0, F508del corr -1 and Xi reactivation 0.
Screening CCCN(C)C[C@@H]1OCCCC[C@@H](C)Oc2ccc(NC(=O)Nc3ccc(C(F)(F)F)cc3)cc2C(=O)N([C@H](C)CO)C[C@@H]1C returned PGC1a acetyl inh 14, Cneo AK release -1, DENV2 CPE rescue 28*, F508del corr 1 and Xi reactivation 0.
Screening CN1[C@@H]2c3ccc(C4=CCCC4)c(=O)n3C[C@H]1[C@H](CO)[C@H]2C(=O)N1CCCCC1 returned Cneo AK release 44, DENV2 CPE rescue -16 and Xi reactivation 0.
`COc1ccc(S(=O)(=O)N2C[C@@H](O)COC[C@H]3O[C@H](CC(=O)NCc4ccc(Cl)c(Cl)c4)CC[C@@H]32)cc1` gave PGC1a acetyl inh -13, Cneo AK release 0, FN deposition inh 2, DENV2 CPE rescue 7, F508del corr -2 and Xi reactivation 0.
Screening COc1ccc(/C=N/N2CCN(c3ccc(Cl)cc3)CC2)cc1O returned Cneo AK release -2, FN deposition inh 3, DENV2 CPE rescue 32*, F508del corr -1 and Xi reactivation 0.
